This is an account of results in ChEMBL document CHEMBL1157379, “Transcriptional response of Candida parapsilosis following exposure to farnesol” (2007).

Activity calls are given as the source filed them. The rule behind the calls is not given here.

In assay [1] the test system is Candida parapsilosis. The assay is described as follows: Increase in CGD gene ortholog accession number orf19.3349 expression in Candida parapsilosis CLIB214 at 50 uM after 2 hrs by microarray based transcriptional profiling relative to control. Format: functional. The method in brief: (§1)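 Strain CLIB214 grown overnight in YPD at 30°C, diluted to A600 0.2 in fresh YPD at 30°C. After 4 h (A600 0.8), farnesol (40 mM methanol stock) added to 50 μM final, or an equal methanol volume as control; cells harvested 2 h later. RNA was accepted only with a 28S/18S ratio of 1.6–2.2. Cy3/Cy5-dCTP-labelled cDNA was made from 25 μg total RNA. Hybridisation was to duplicate-spotted 68-mer oligo arrays (3,849 genes) at 42°C for about 16 h. Six individual comparisons.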

Assay [2] has as its system Candida parapsilosis. The assay is described as follows: Decrease in CGD gene ortholog accession number orf19.5156 expression in Candida parapsilosis CLIB214 at 50 uM after 2 hrs by microarray based transcriptional profiling relative to control. The format is functional. In short, it runs like this: (§2)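 Cells in YPD at 30°C treated with 50 μM farnesol at 4 h, with a methanol control. RNA harvested 2 h later and kept only if 28S/18S ratio was 1.6–2.2 with no degradation. 25 μg total RNA oligo-dT primed and labeled with Cy3/Cy5-dCTP. Labeled cDNA hybridized about 16 h at 42°C to duplicate-spotted 68-mer oligo arrays. Six individual comparisons analyzed statistically.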

Assay [3] concerns Candida parapsilosis. In words: Increase in CGD gene ortholog accession number orf19.7353 expression in Candida parapsilosis CLIB214 at 50 uM after 2 hrs by microarray based transcriptional profiling relative to control. The format is functional. In short, it runs like this: as §1
In assay [4] the test system is Candida parapsilosis. In words: Decrease in ARG11 gene expression in Candida parapsilosis CLIB214 at 50 uM after 2 hrs by microarray based transcriptional profiling relative to control. The format is functional. The method in brief: as §2
The test system of assay [5] is Candida parapsilosis. The assay is described as follows: Increase in RTA3 gene expression in Candida parapsilosis CLIB214 at 50 uM after 2 hrs by microarray based transcriptional profiling relative to control. The format is functional. The method in brief:
(§3)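 Strain grown overnight in YPD at 30°C, diluted to A600 0.2 in YPD at 30°C; farnesol (40 mM methanol stock) added at 4 h (A600 0.8), final 50 μM; methanol-only control. Cells collected 2 h later for RNA. Labelled cDNA from 25 μg total RNA (Cy3/Cy5-dCTP) hybridized to 68-mer oligo arrays at 42°C ~16 h; six individual comparisons analysed statistically.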

Assay [6] concerns Candida parapsilosis. The assay is described as follows: Increase in CGD gene ortholog accession number orf19.854 expression in Candida parapsilosis CLIB214 at 50 uM after 2 hrs by microarray based transcriptional profiling relative to control. Format: functional. The method in brief:
as §3

The test system of assay [7] is Candida parapsilosis. The assay is described as follows: Antifungal activity against Candida parapsilosis CLIB214 assessed as growth inhibition at 10 to 20 uM added 4 hrs after […] growth. The format is functional, organism-based.
Assay [8] concerns Candida parapsilosis. In words: Increase in CGD gene ortholog accession number orf19.1230 expression in Candida parapsilosis CLIB214 at 50 uM after 2 hrs by microarray based transcriptional profiling relative to control. Format: functional. In short, it runs like this:
as §1

Assay [9] deals with Candida parapsilosis. The assay is described as follows: Reduction in ERG1 gene expression in Candida parapsilosis CLIB214 by RT-PCR. Format: functional, organism-based. In short, it runs like this:
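Cultures in YPD at 30°C, diluted to A600 0.2; 50 μM farnesol (final) or methanol added at 4 h, RNA harvested 2 h later. RT-PCR: 95°C hot start 1 min 30 s, then 26 cycles (95°C 40 s, 55°C 2 min, 72°C 3 min), final 72°C 5 min; each gene signal normalized to ACT1.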

Assay [10] deals with Candida parapsilosis. The assay is described as follows: Increase in GenBank accession number NP_943633.1 expression in Candida parapsilosis CLIB214 at 50 uM after 2 hrs by microarray based transcriptional profiling relative to control. The format is functional. In short, it runs like this: as §3

For `CC(C)=CCC/C(C)=C/CC/C(C)=C/CO` [FARNESOL], the “fold change (FC)” value in [1] is listed as 1.78; in assay [2], 2.02; in assay [3] it was 2.14; in [4] it was 1.56; in assay [5], 1.67; in [6], 1.69. The “fold change (FC)” value in assay [8] amounted to 1.53; in assay [10] it was 2.81. Also, the result in [7] was inactive. Also, the outcome in [9] was Active.
